Assay results reported in ChEMBL document CHEMBL1125819, “Novel benzamides as selective and potent gastrokinetic agents. 2. Synthesis and structure-activity relationships of 4-amino-5-chloro-2-ethoxy-N-[[4-(4-fluorobenzyl)-2- morpholinyl]methyl] benzamide citrate (AS-4370) and related compounds” (J Med Chem, 1991).

How the values were obtained:
Rattus norvegicus [1] = test: Gastric emptying of phenol red semisolid meal in rats at dose of 2.0 mg/kg, administered perorally.; type: functional; conditions: route oral
Mus musculus [2] = test: Toxicity tested in mouse and expressed as number of dead mouse / number of mouse used after a dose of 1.0 g/kg perorally; +++ potent toxicity; type: organism-based; conditions: in vivo, po, 1000 mg/kg
How it was run: (§1)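 Male ddY mice (18–25 g), groups of 10, given test compound dissolved or suspended in 0.5% tragacanth solution at a single oral dose of 1.0 g/kg. Mortality observed over 7 days after dosing and scored as dead/used per group; + corresponds to 0–2/10 dead.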

Mus musculus [3] = test: Toxicity tested in mouse and expressed as number of dead mouse / number of mouse used after a dose of 1.0 g/kg perorally; ++ moderate toxicity; type: organism-based; conditions: in vivo, po, 1000 mg/kg; how it was run: as §1
Mus musculus [4] = test: Gastric emptying of phenol red semisolid meal in mouse at the dose of 0.5 mg/kg administered perorally.; type: functional; conditions: route oral
How it was run: (§2)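 Mice received oral test article in 0.5% tragacanth, four or five animals per dose. Emptying of a phenol red semisolid meal was expressed as percent enhancement over the mean of 0.5% tragacanth controls. Significance was tested by Duncan's multiple range test.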

Mus musculus [5] = test: Toxicity tested in mouse and expressed as number of dead mouse / number of mouse used after a dose of 1.0 g/kg perorally; + slight toxicity; type: organism-based; conditions: in vivo, po, 1000 mg/kg; how it was run: as §1
Rattus norvegicus [6] = test: Gastric emptying of resin solid meal in rats at the dose of 2.0 mg/kg administered perorally.; type: functional; conditions: route oral
Rattus norvegicus [7] = test: Gastric emptying of phenol red semisolid meal in rats at the dose of 0.5 mg/kg administered perorally.; type: functional; conditions: route oral
Mus musculus [8] = test: Gastric emptying of phenol red semisolid meal in mouse at the dose of 1.0 mg/kg administered perorally.; type: functional; conditions: route oral; how it was run: as §2
Rattus norvegicus [9] = test: Gastric emptying of phenol red semisolid meal in rats at the dose of 0.2 mg/kg administered perorally.; type: functional; conditions: route oral

SMILES | GE (Rattus norvegicus [1]) [%] | Acute toxicity (Mus musculus [2]) | Acute toxicity (Mus musculus [3]) | GE (Mus musculus [4]) [%] | Acute toxicity (Mus musculus [5]) | GE (Rattus norvegicus [6]) [%] | GE (Rattus norvegicus [7]) [%] | GE (Mus musculus [8]) [%] | GE (Rattus norvegicus [9]) [%]
CCOc1cc(N)c(Cl)cc1C(=O)NCC1CN(C(C)c2ccccc2)CCO1 (stereo not drawn) | 44 | potent toxicity |  |  |  |  |  |  | 
CCOc1cc(N)c(Cl)cc1C(=O)NCC1CN(Cc2cccc(Cl)c2)CCO1 (stereo not drawn) | 58 |  | moderate toxicity |  |  |  |  |  | 
COc1cc(N)c(Cl)cc1C(=O)NCC1CN(Cc2cccc(C#N)c2)CCO1 (stereo not drawn) | 42 | potent toxicity |  |  |  |  |  |  | 
COc1cc(N)c(Cl)cc1C(=O)NCC1CN(C(C)c2ccccc2)CCO1 (stereo not drawn) | 42 | potent toxicity |  |  |  |  |  |  | 
CCOc1cc(N)c(Cl)cc1C(=O)NCC1CN(Cc2ccccc2)CCO1 (stereo not drawn) | 54 |  |  | 35 | Partially active | 58 | 34 | 23 | 
COc1cc(N)c(Cl)cc1C(=O)NCC1CN(Cc2ccccc2)CCO1 (stereo not drawn) | 39 |  | Partially active | 41 |  | 16 | 18 | 59 | 
COc1cc(N)c(Cl)cc1C(=O)NCC1CN(Cc2cccc(C(F)(F)F)c2)CCO1 (stereo not drawn) | 43 |  | moderate toxicity |  |  |  |  |  | 
CCOc1cc(NC(C)=O)c(Cl)cc1C(=O)NCC1CN(Cc2ccc(F)cc2)CCO1 (stereo not drawn) | 74 |  |  | 75 |  | 0 | 22 | 82 | 33
